From PubChem BioAssay
Shown are actives, neighbours in structure and some others; about 1.7% of the full set was active somewhere.
CSN inh = inhibitors of human CSN-mediated cullin deneddylation; inhibition, % at 12.5 µM; actives 0.38% (n = 360,000); Q92905; AID 651999; Purified CSN, SCF-Nedd8-OG deneddylation, fluorescence polarization;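 active means pattern-corrected inhibition above about 35%, with an unprinted fluorescence ratio check between 0.5 and 1.5, limit read from the data, passing the limit was not always enough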;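 further: 0% = enzyme with substrate and 100% = substrate without enzyme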
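assay system = purified human Csn5 enzyme expressed in HEK293T cells | amount = 0.24 nM enzyme | buffer or medium = Tris/NaCl/DTT buffer, pH 7.5 | reagent = 10 nM SCFSkp2-Nedd8OG | compound = one concentration, 12.5 µM, 0.25% DMSO | times = 90 min reaction at room temperature | signal = FP | read-out basis = % inhibition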
Rev-erbA mod = modulators of human Rev-erb alpha DNA binding. P20393. Rev-erbα–FITC-DNA binding, fluorescence polarization, 90 min. activity, % at 10 µM. actives 0.79% (n = 370,000);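 active means activity above about 14%, limit read from the data; passing the limit was not always enough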;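 further: 0% = DMSO wells with 35 nM protein and 100% = DMSO wells with 750 nM protein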
HNF4A DNA FP = change in binding of human HNF4 alpha to DNA. P41235. HNF4a-FITC DNA binding, fluorescence polarization, 1 h. activity change, % at 10 µM. actives 0.3% (n = 360,000); in the data active means activity change above about 30%, passing the limit was not always enough
Target sequence (P41235 whole entry, looked up): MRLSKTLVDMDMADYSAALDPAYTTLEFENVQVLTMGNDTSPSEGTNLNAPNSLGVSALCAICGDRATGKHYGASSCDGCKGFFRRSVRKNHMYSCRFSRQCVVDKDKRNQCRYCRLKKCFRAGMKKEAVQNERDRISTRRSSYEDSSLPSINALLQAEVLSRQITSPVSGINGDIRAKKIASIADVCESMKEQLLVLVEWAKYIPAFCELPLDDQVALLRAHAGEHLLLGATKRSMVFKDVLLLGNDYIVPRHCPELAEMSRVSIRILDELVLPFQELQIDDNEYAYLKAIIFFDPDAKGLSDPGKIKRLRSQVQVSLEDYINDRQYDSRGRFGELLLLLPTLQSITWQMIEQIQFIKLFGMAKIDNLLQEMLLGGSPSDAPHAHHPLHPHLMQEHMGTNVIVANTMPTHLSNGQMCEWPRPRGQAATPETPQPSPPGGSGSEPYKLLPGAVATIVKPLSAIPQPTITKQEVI
TPT1 inh = C. albicans TPT1 enzyme inhibition; recombinant caTPT1, FP RNA substrate dephosphorylation; actives 0.81% (n = 300,000); inhibition, % at 5 µM;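 active means inhibition above the mean of all tested compounds plus 3 SD, set per screening campaign, cut at about 24% in these data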;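 further: plate controls were DMSO alone for no effect and ferristatin control at 100 nM for full effect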
Active calls of the source: *; x = no result given; + = active, no number.

SMILES	CSN inh	Rev-erbA mod	HNF4A DNA FP	TPT1 inh
Cc1cc(NC(=O)c2cc(-c3ccc(O)cc3)on2)no1	-2	-1	3	-3
COc1ccc(-c2csc(-n3ncc(-c4ccccn4)c3N)n2)cc1	1	-5	28*	0
COc1ccc(C(=O)C(=O)N2CCN(C(=O)c3ccccc3C(F)(F)F)CC2)cc1OC	x	-7	x	x
O=C(NCc1ccccc1)[C@H]1CCCN1C(=O)[C@H]1CCCN1C(=O)c1ccc(F)cc1F	x	2	x	x
COc1ccc2nc(N/C(N)=N/C(=S)Nc3cccc(C)c3)nc(C)c2c1	0	4	4	1
Cc1ccc(Cl)cc1N1CCN(Cc2nc3c(c(=O)[nH]c(=O)n3C)n2CCc2ccccc2)CC1	3	2	2	-2
Cc1cc(C)c2nc(Nc3nc(-c4ccccc4)cc(=O)[nH]3)nc(C)c2c1	4	2	4	2
C#CCOCCOCCOCCNc1nc(N2CCN(C(=O)CCCCCCCCCCNC(=O)[C@H](CCCCN)n3cc(CCO)nn3)CC2)nc(N2CCN(C(=O)CCCCCCCCCCNC(=O)[C@H](CCCCN)n3cc(CCO)nn3)CC2)n1	104*	x	131	0
N#CC1CCN(c2nc(-c3ccc(Br)cc3)cs2)CC1	x	3	x	x
CCn1c(=O)c(C(=O)CN2CCCc3ccccc32)c(N)n(Cc2ccccc2)c1=O	48*	2	88	14
COc1ccc2ccccc2c1-c1c(C(=O)c2ccc(Br)cc2)[nH]c(N)c1C(=O)NC1CCCCC1	x	9	x	x
COC(=O)[C@H](CC(C)C)N(CCCc1cn(CC2CCCCC2)nn1)S(=O)(=O)c1ccc(F)cc1Br	x	-2	x	x
C=CCN1C(=O)C2(NC(=O)c3ccccc3N2)c2ccccc21 (centres undefined)	4	3	81*	-7
COc1ccc(N2C(=O)/C(=C\c3ccco3)N=C2SCC(=O)NC(C)C)cc1Cl	0	2	4	11
CCOC(=O)C1CSCCS(=O)(=O)N1Cc1cccc(F)c1 (centres undefined)	x	-2	x	x
Cc1ccc(C)n1-c1cccc(C(=O)O)c1	x	x	x	51*
CCOC(=O)Cc1csc(NC(=O)c2sc3nc4c(C)cc(C)cc4cc3c2N)n1	4	3	40*	12
Nc1cc(-c2ccccc2)nn1S(=O)(=O)c1ccc(Br)cc1	+	-1	2	1
CCCCCN(C(=O)CN1CCC(Cc2ccccc2)CC1)c1c(N)n(CCCC)c(=O)[nH]c1=O	11	-1	37*	5
CCOc1ccc(C2C(C(=O)C3CC3)N3C=C(C#N)C=CC3C2(C#N)C#N)cc1 (centres undefined)	x	0	x	50*
COc1cccc(/C=N/Nc2ncnc3c2[nH]c2ccc(C)cc23)c1OC	68*	-12	52*	3
CC(C)OC(=O)CSc1nc(N)c(C#N)c(-c2ccco2)c1C#N	11	2	21	4
Cc1ccc(C)n1-c1sc2c(c1C(=O)O)CCCC2	39*	-16	-42	6
CCC(=O)OC1(C)C(=O)C=C2C=C(c3ccsc3)OC=C2C1=O (centres undefined)	26	x	8	13
CC(C)Oc1cccc(-c2cc(C(=O)NN3CCOCC3)c3ccccc3n2)c1	1	-2	2	-2
SMILES	CSN inh	Rev-erbA mod	HNF4A DNA FP	TPT1 inh
O=C1C=C(O)c2[nH]c(=O)ccc2C1=O	0	1	-12	x
O=[N+]([O-])c1cccc(/C=N/N2CCN(Cc3ccccc3)CC2)c1	5	4	-2	-4
CC(=O)Nc1ccc2nc(NC(=O)COc3ccccc3)sc2c1	-8	3	1	0
CCOC(=O)COc1cc(=O)n(CC)c2ccccc12	108*	1	-1	-5
CN1/C(=C\C=Nc2ccc3ccccc3c2)C(C)(C)c2ccccc21	15	x	30	49*
O=C(Nc1ncccn1)c1ccc([N+](=O)[O-])o1	64*	2	78*	6
Cn1c(SCC(=O)Nc2ncc(C(F)(F)F)cc2Cl)nnc1-c1ccc(Cl)cc1	5	1	2	12
CCOc1ccc(C=Nn2c(-c3cccc(OC(C)C)c3)n[nH]c2=S)cc1	x	-2	x	x
O=[N+]([O-])c1ccc(C=CC=Cc2ccccc2)cc1	36*	-3	26	x
C#CCOCCOCCOCCNc1nc(N2CCN(C(=O)CCCCCCCCCCNC(=O)[C@@H](CCSC)n3cc(CCO)nn3)CC2)nc(N2CCN(C(=O)CCCCCCCCCCNC(=O)[C@H]([C@@H](C)CC)n3cc(CCCCN=C(N)N)nn3)CC2)n1	139*	x	212	-4
O=C(/C=C/c1ccc(-c2ccccc2)o1)c1ccccc1	4	-1	2	13
CCOC(=O)Cn1nc(-c2ccc(Cl)cc2)cc1N	49*	8	6	0
CC(C)CC(=O)c1c(O)cc(O)c2c1OC1=C(C(=O)C(C)(C)C(=O)C1(C)C)C2CC(C)C (centres undefined)	x	-4	x	x
C=CCCC(=O)N1C[C@H]2CCN(C)[C@H]2C[C@H]1c1ccccc1Br	x	3	x	x
